System: not listed separately
Assay: Selectivity index, ratio of CC50 for human MCF10 cells to IC50 for human MCF7 cells
Assay type: toxicity
Conditions: MCF10 cells versus MCF7 cells, read-out: Ratio CC50/IC50

Question: Which selectivity ratio does the source give for `OC(CNCCCCc1ccccc1)c1ccccc1` (stereo unspecified) here?
Answer: The selectivity ratio was 2.88.

Question: With `c1ccc(CCCN2CC2c2ccccc2)cc1` (stereo unspecified) as the molecule, how does the selectivity ratio read?
Answer: Its selectivity ratio is 1.44.

Question: With `CCCCNCC(O)c1ccccc1` (stereo unspecified) as the molecule, how does the selectivity ratio read?
Answer: The selectivity ratio was 0.67.

Question: With `c1ccc(CN2CC2c2ccccc2)cc1` (stereo unspecified) as the molecule, how does the selectivity ratio read?
Answer: Its selectivity ratio is 1.47.

Question: For `OC(CNCCc1ccccc1)c1ccccc1` (stereo unspecified), which selectivity ratio is on record?
Answer: Its selectivity ratio is 0.62.

Question: For `c1ccc(CCN2CC2c2ccccc2)cc1` (stereo unspecified), which selectivity ratio is on record?
Answer: Its selectivity ratio is 0.2.

Question: For `c1ccc(CCCCN2CC2c2ccccc2)cc1` (stereo unspecified), which selectivity ratio is on record?
Answer: Its selectivity ratio is 1.83.

Question: With `OC(CNCc1ccccc1)c1ccccc1` (stereo unspecified) as the molecule, how does the selectivity ratio read?
Answer: The selectivity ratio was 0.96.

Question: For `OC(CNCCCCc1ccccc1)c1ccc(Br)cc1` (stereo unspecified), which selectivity ratio is on record?
Answer: The selectivity ratio was 4.04.

Question: With `OC(CNCCCc1ccccc1)c1ccccc1` (stereo unspecified) as the molecule, how does the selectivity ratio read?
Answer: Its selectivity ratio is 2.02.

Question: For `OC(CNCc1ccccc1)c1ccc(Br)cc1` (stereo unspecified), which selectivity ratio is on record?
Answer: Its selectivity ratio is 2.18.

Question: With `OC(CNc1ccccc1)c1ccccc1` (stereo unspecified) as the molecule, how does the selectivity ratio read?
Answer: The selectivity ratio was 1.33.

System: MDA-MB-231
Assay: Induction of apoptosis in human MDA-MB-231 cells assessed as early apoptotic cells after 48 hrs by Annexin V/FITC-propidium iodide staining-based flow cytometric analysis (reference value: 9.0%)
Conditions: not given

Question: For `OC(CNCCCCc1ccccc1)c1ccc(Br)cc1` (stereo unspecified), which Activity is on record?
Answer: Its Activity is 33.6%.

System: not listed separately
Assay: Selectivity index, ratio of CC50 for human MCF10 cells to IC50 for human MDA-MB-231 cells
Assay type: toxicity
Conditions: MCF10 cells versus MDA-MB-231 cells, read-out: Ratio CC50/IC50

Question: Which selectivity ratio does the source give for `OC(CNCCCCc1ccccc1)c1ccccc1` (stereo unspecified) here?
Answer: The selectivity ratio was 2.11.

Question: Which selectivity ratio does the source give for `c1ccc(CCCN2CC2c2ccccc2)cc1` (stereo unspecified) here?
Answer: Its selectivity ratio is 1.77.

Question: Which selectivity ratio does the source give for `CCCCNCC(O)c1ccccc1` (stereo unspecified) here?
Answer: The selectivity ratio was 0.72.

Question: With `c1ccc(CN2CC2c2ccccc2)cc1` (stereo unspecified) as the molecule, how does the selectivity ratio read?
Answer: The selectivity ratio was 1.01.

Question: With `OC(CNCCc1ccccc1)c1ccccc1` (stereo unspecified) as the molecule, how does the selectivity ratio read?
Answer: Its selectivity ratio is 1.04.

Question: With `c1ccc(CCN2CC2c2ccccc2)cc1` (stereo unspecified) as the molecule, how does the selectivity ratio read?
Answer: Its selectivity ratio is 1.97.

Question: Which selectivity ratio does the source give for `c1ccc(CCCCN2CC2c2ccccc2)cc1` (stereo unspecified) here?
Answer: Its selectivity ratio is 4.08.

Question: For `OC(CNCc1ccccc1)c1ccccc1` (stereo unspecified), which selectivity ratio is on record?
Answer: The selectivity ratio was 0.89.

Question: With `OC(CNCCCCc1ccccc1)c1ccc(Br)cc1` (stereo unspecified) as the molecule, how does the selectivity ratio read?
Answer: Its selectivity ratio is 2.57.

Question: For `OC(CNCCCc1ccccc1)c1ccccc1` (stereo unspecified), which selectivity ratio is on record?
Answer: The selectivity ratio was 1.92.

Question: Which selectivity ratio does the source give for `OC(CNCc1ccccc1)c1ccc(Br)cc1` (stereo unspecified) here?
Answer: The selectivity ratio was 1.56.

Question: Which selectivity ratio does the source give for `OC(CNc1ccccc1)c1ccccc1` (stereo unspecified) here?
Answer: The selectivity ratio was 1.33.

System: not listed separately
Assay: Antiproliferative activity against human MCF10 cells after 48 hrs by MTT assay
Assay type: cell-based
Conditions: not given
Summary of the method: (§1)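 MCF-10, MCF-7 or MDA-MB-231 cells, 5.0×10^5 cells seeded and grown 24 h, then exposed 48 h at 37°C to serial dilutions from 500 to 3.9 μM (DMSO 0,5%). Read-out by MTT (2.0 mg/mL in PBS), formazan dissolved in DMSO, absorbance at 570 nm. Viability is given as % of untreated cells, with IC50 from curve fitting. Mean of triplicates.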

Question: Which CC50 at 48 h does the source give for `OC(CNCCCCc1ccccc1)c1ccccc1` (stereo unspecified) here?
Answer: The CC50 at 48 h was 107 µM.

Question: Which CC50 at 48 h does the source give for `c1ccc(CCCN2CC2c2ccccc2)cc1` (stereo unspecified) here?
Answer: The CC50 at 48 h was 35.4 µM.

Question: For `CCCCNCC(O)c1ccccc1` (stereo unspecified), which CC50 at 48 h is on record?
Answer: The CC50 at 48 h was 188 µM.

Question: With `c1ccc(CN2CC2c2ccccc2)cc1` (stereo unspecified) as the molecule, how does the CC50 at 48 h read?
Answer: Its CC50 at 48 h is 41 µM.

Question: Which CC50 at 48 h does the source give for `OC(CNCCc1ccccc1)c1ccccc1` (stereo unspecified) here?
Answer: The CC50 at 48 h was 198 µM.

Question: With `c1ccc(CCN2CC2c2ccccc2)cc1` (stereo unspecified) as the molecule, how does the CC50 at 48 h read?
Answer: The CC50 at 48 h was 37.6 µM.

Question: With `c1ccc(CCCCN2CC2c2ccccc2)cc1` (stereo unspecified) as the molecule, how does the CC50 at 48 h read?
Answer: Its CC50 at 48 h is 43.3 µM.

Question: For `OC(CNCc1ccccc1)c1ccccc1` (stereo unspecified), which CC50 at 48 h is on record?
Answer: Its CC50 at 48 h is 202 µM.

Question: For `OC(CNCCCCc1ccccc1)c1ccc(Br)cc1` (stereo unspecified), which CC50 at 48 h is on record?
Answer: The CC50 at 48 h was 58.5 µM.

Question: For `OC(CNCCCc1ccccc1)c1ccccc1` (stereo unspecified), which CC50 at 48 h is on record?
Answer: The CC50 at 48 h was 196 µM.

Question: For `OC(CNCc1ccccc1)c1ccc(Br)cc1` (stereo unspecified), which CC50 at 48 h is on record?
Answer: Its CC50 at 48 h is 116 µM.

Question: With `OC(CNc1ccccc1)c1ccccc1` (stereo unspecified) as the molecule, how does the CC50 at 48 h read?
Answer: Its CC50 at 48 h is 316 µM.

System: MCF7
Assay: Antiproliferative activity against human MCF7 cells after 48 hrs by MTT assay
Assay type: functional, cell-based
Conditions: MCF7, 48 h
Summary of the method: as §1

Question: Which IC50 does the source give for `OC(CNCCCCc1ccccc1)c1ccccc1` (stereo unspecified) here?
Answer: Its IC50 is 37.2 µM.

Question: For `c1ccc(CCCN2CC2c2ccccc2)cc1` (stereo unspecified), which IC50 is on record?
Answer: The IC50 was 24.5 µM.

Question: With `CCCCNCC(O)c1ccccc1` (stereo unspecified) as the molecule, how does the IC50 read?
Answer: Its IC50 is 280 µM.

Question: With `c1ccc(CN2CC2c2ccccc2)cc1` (stereo unspecified) as the molecule, how does the IC50 read?
Answer: Its IC50 is 27.8 µM.

Question: Which IC50 does the source give for `OC(CNCCc1ccccc1)c1ccccc1` (stereo unspecified) here?
Answer: Its IC50 is 318 µM.

Question: For `c1ccc(CCN2CC2c2ccccc2)cc1` (stereo unspecified), which IC50 is on record?
Answer: The IC50 was 170 µM.

Question: With `c1ccc(CCCCN2CC2c2ccccc2)cc1` (stereo unspecified) as the molecule, how does the IC50 read?
Answer: The IC50 was 24.7 µM.

Question: With `OC(CNCc1ccccc1)c1ccccc1` (stereo unspecified) as the molecule, how does the IC50 read?
Answer: The IC50 was 210 µM.

Question: With `OC(CNCCCCc1ccccc1)c1ccc(Br)cc1` (stereo unspecified) as the molecule, how does the IC50 read?
Answer: The IC50 was 14.5 µM.

Question: With `OC(CNCCCc1ccccc1)c1ccccc1` (stereo unspecified) as the molecule, how does the IC50 read?
Answer: Its IC50 is 96.4 µM.

Question: For `OC(CNCc1ccccc1)c1ccc(Br)cc1` (stereo unspecified), which IC50 is on record?
Answer: The IC50 was 53 µM.

Question: With `OC(CNc1ccccc1)c1ccccc1` (stereo unspecified) as the molecule, how does the IC50 read?
Answer: Its IC50 is 236 µM.

System: Calf thymus DNA
Assay: Binding affinity to calf thymus DNA at 10^-6 mol/L after 5 mins by UV/Visible spectrophotometric method
Assay type: nucleic-acid assay
Conditions: Bos taurus
Summary of the method: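 Calf-thymus DNA dissolved in Tris buffer (5 mM Tris-HCl, 50 mM NaCl, pH 7.4), stirred about 12 h, A260/A280 1.86, quantified at 260 nm (ε 6600 M⁻¹ cm⁻¹). Kb was taken from a Benesi-Hildebrand fit.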

Question: With `OC(CNCCCCc1ccccc1)c1ccccc1` (stereo unspecified) as the molecule, how does the Kb read?
Answer: The Kb was 1.59 ×10⁵ /M.

System: MDA-MB-231
Assay: Induction of apoptosis in human MDA-MB-231 cells assessed as late apoptotic cells after 48 hrs by Annexin V/FITC-propidium iodide staining-based flow cytometric analysis (reference value: 10.7%)
Conditions: not given

Question: For `c1ccc(CCCCN2CC2c2ccccc2)cc1` (stereo unspecified), which Activity is on record?
Answer: Its Activity is 40%.

Question: With `OC(CNCCCCc1ccccc1)c1ccc(Br)cc1` (stereo unspecified) as the molecule, how does the Activity read?
Answer: The Activity was 56.8%.

System: MDA-MB-231
Assay: Induction of apoptosis in human MDA-MB-231 cells assessed as necrotic cells after 48 hrs by Annexin V/FITC-propidium iodide staining-based flow cytometric analysis (reference value: 7.2%)
Conditions: not given

Question: With `c1ccc(CCCCN2CC2c2ccccc2)cc1` (stereo unspecified) as the molecule, how does the Activity read?
Answer: Its Activity is 3.3%.

Question: For `OC(CNCCCCc1ccccc1)c1ccc(Br)cc1` (stereo unspecified), which Activity is on record?
Answer: The Activity was 6.7%.

System: MDA-MB-231
Assay: Antiproliferative activity against human MDA-MB-231 cells after 48 hrs by MTT assay
Assay type: functional, cell-based
Conditions: MDA-MB-231, 48 h
Summary of the method: as §1

Question: Which IC50 does the source give for `OC(CNCCCCc1ccccc1)c1ccccc1` (stereo unspecified) here?
Answer: The IC50 was 50.8 µM.

Question: With `c1ccc(CCCN2CC2c2ccccc2)cc1` (stereo unspecified) as the molecule, how does the IC50 read?
Answer: The IC50 was 19.9 µM.

Question: With `CCCCNCC(O)c1ccccc1` (stereo unspecified) as the molecule, how does the IC50 read?
Answer: The IC50 was 259 µM.

Question: For `c1ccc(CN2CC2c2ccccc2)cc1` (stereo unspecified), which IC50 is on record?
Answer: Its IC50 is 40.4 µM.

Question: For `OC(CNCCc1ccccc1)c1ccccc1` (stereo unspecified), which IC50 is on record?
Answer: Its IC50 is 190 µM.

Question: Which IC50 does the source give for `c1ccc(CCN2CC2c2ccccc2)cc1` (stereo unspecified) here?
Answer: Its IC50 is 19 µM.

Question: Which IC50 does the source give for `c1ccc(CCCCN2CC2c2ccccc2)cc1` (stereo unspecified) here?
Answer: The IC50 was 11.1 µM.

Question: Which IC50 does the source give for `OC(CNCc1ccccc1)c1ccccc1` (stereo unspecified) here?
Answer: The IC50 was 225 µM.

Question: With `OC(CNCCCCc1ccccc1)c1ccc(Br)cc1` (stereo unspecified) as the molecule, how does the IC50 read?
Answer: The IC50 was 22.7 µM.

Question: Which IC50 does the source give for `OC(CNCCCc1ccccc1)c1ccccc1` (stereo unspecified) here?
Answer: Its IC50 is 102 µM.

Question: For `OC(CNCc1ccccc1)c1ccc(Br)cc1` (stereo unspecified), which IC50 is on record?
Answer: The IC50 was 73.9 µM.

Question: With `OC(CNc1ccccc1)c1ccccc1` (stereo unspecified) as the molecule, how does the IC50 read?
Answer: Its IC50 is 237 µM.

From ChEMBL document CHEMBL4261579, “β-amino alcohols and their respective 2-phenyl-N-alkyl aziridines as potential DNA minor groove binders” (Eur J Med Chem, 2018)
